Assay results pooled from the literature.
Lines come from different studies, so protocols differ.
Cnr1: Cannabinoid receptor 1 (Cnr1, Rattus norvegicus, UniProt P20272)
Slc6a3: Sodium-dependent dopamine transporter (Slc6a3, Rattus norvegicus, UniProt P23977)
NA: Neuraminidase (NA, Influenza A virus, UniProt Q9IGQ6)
Botulinum neurotoxin type A protease: Botulinum neurotoxin type A, protease (Clostridium botulinum, UniProt P0DPI0)

CC(C)(C)C(NC(=O)c1cn(CCCCCF)c2ccccc12)C(=O)O (stereo not shown)
IC50 (Cnr1; ligand displacement, radioligand; cell membranes): 3340 nM

CCOC(=O)C1C(OC(c2ccc(F)cc2)c2ccc(F)cc2)CC2CCC1N2CCN (racemic)
Ki (Slc6a3; ligand displacement, radioligand; cell membranes): 17.2 nM

CCCCCCC(C)(C)c1cc(O)c2c(c1)OC(C)(C)[C@@H]1CC=C(C)C[C@@H]21
Ki (Cnr1; ligand displacement, radioligand): 0.9 nM

CC(N)C(=O)c1cccc(Cl)c1 (stereo not shown)
IC50 (Slc6a3; transporter uptake, inhibitor, radiometric): 399 nM

O=C1C=C(/C=C/c2ccc(O)c(O)c2)OC12C(c1cc3oc(=O)c4cc(O)c(O)cc4c3c(=O)o1)=Cc1cc(O)c(O)cc12 (stereo not shown)
IC50 (NA; enzyme activity, inhibitor): 8000 nM

CN(C)CCc1c[nH]c2ccccc12
Ki (5-hydroxytryptamine receptor 1B (HTR1B, Homo sapiens, UniProt P28222); ligand displacement, radioligand): 130 nM

CC(Cc1cccc(Cl)c1)NC(C)(C)C (stereo not shown)
IC50 (Slc6a3; transporter uptake, inhibitor, radiometric): 938 nM

CN1[C@H]2CC[C@@H]1[C@@H](c1cc(-c3ccccc3)no1)[C@H](OC(c1ccc(F)cc1)c1ccc(F)cc1)C2
Ki (Slc6a3; ligand displacement, radioligand; cell membranes): 14 nM

CC(C)NC(C)C(=O)c1cccc(Cl)c1 (stereo not shown)
IC50 (Slc6a3; transporter uptake, inhibitor, radiometric): 537 nM

O=C1C=CC(=O)N1Cc1ccc(Cl)cc1Cl
IC50 (Botulinum neurotoxin type A protease; enzyme activity, inhibitor): 80000 nM

COC(=O)C(NC(=O)c1cn(CCCCCF)c2ccccc12)C(C)(C)C (stereo not shown)
IC50 (Cnr1; ligand displacement, radioligand; cell membranes): 2 nM

CC1=CC(=O)C2(O1)C(c1cc3oc(=O)c4cc(O)c(O)cc4c3c(=O)o1)=Cc1cc(O)c(O)cc12 (stereo not shown)
IC50 (NA; enzyme activity, inhibitor): 8100 nM

O=S(=O)(c1ccc(O)c2nc(Cl)ccc12)N1CCc2c(Cl)cccc21
IC50 (Botulinum neurotoxin type A protease; enzyme activity, inhibitor): > 30000 nM
